Where “and” joins values, the source holds several entries; their conditions need not be identical. Equal entries are not always repeated.
What was measured:
Type in all cases: functional
[1] = tested on: Mus musculus; assay: On set and incidence of arthritis in the Mouse Type II collagen model following 0.5 mg/kg on day 30.
Outline: (§1)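 DBA/1 Lac mice sensitized with bovine type II collagen (100 μg) in Freund's complete adjuvant, ip boost (100 μg) on day 21. Freshly dissolved compound in sterile saline was given iv every second day, day 19 through day 40, groups of 12. A mouse was scored arthritic if erythema or edema was present on any digit, paw or appendage. Incidence reported as number positive of 12.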

[2] = tested on: Mus musculus; assay: On set and incidence of arthritis in the Mouse Type II collagen model at 0.5 dose mg/kg on day 37, expressed as number of mice treated out of 12 tested; outline: as §1
[3] = tested on: Mus musculus; assay: On set and incidence of arthritis in the Mouse Type II collagen model at 0.5 dose mg/kg on day 40,expressed as number of mice treated out of 12 tested; outline: as §1
[4] = tested on: Mus musculus; assay: On set and incidence of arthritis in the Mouse Type II collagen model at 0.5 dose mg/kg on day 44, expressed as number of mice treated out of 12 tested; outline: as §1
[5] = tested on: Mus musculus; assay: 68 Extent of paw swelling after treatment with thymopentin-5 (TP-5) compound in the Mouse Type II collagen arthritis at a dosage of 0.001 mg/kg on day 30
Outline: (§2)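 DBA/1 Lac mice immunized with bovine type II collagen (100 μg) in Freund's complete adjuvant at four to six back sites, then boosted ip (100 μg) on day 21. Dosing was iv in sterile saline every second day from day 19 through day 40, 12 mice per dose. Each hind paw was measured by caliper. Result given as % of untreated swelling after subtracting age-matched normal paw.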

[6] = tested on: Mus musculus; assay: Extent of paw swelling after treatment with thymopentin-5 (TP-5) compound in the Mouse Type II collagen arthritis at a dosage of 0.001 mg/kg on day 30; outline: as §2
[7] = tested on: Mus musculus; assay: On set and incidence of arthritis in the Mouse Type II collagen model at 0.5 dose mg/kg on day 37, expressed as ratio of number treated to that of control; outline: as §1
[8] = tested on: Mus musculus; assay: On set and incidence of arthritis in the Mouse Type II collagen model at 0.5 dose mg/kg on day 40, expressed as ratio of number treated to that of control; outline: as §1
[9] = tested on: Mus musculus; assay: On set and incidence of arthritis in the Mouse Type II collagen model at 0.5 dose mg/kg on day 44, expressed as ratio of number treated to that of control; outline: as §1
[10] = tested on: Mus musculus; assay: Extent of paw swelling after treatment with thymopentin-5 (TP-5) compound in the Mouse Type II collagen arthritis at a dosage of 1.0 mg/kg on day 44; outline: as §2
[11] = tested on: Mus musculus; assay: Extent of paw swelling after treatment with thymopentin-5 (TP-5) compound in mouse type II collagen arthritis at a dosage of 1.0 mg/kg on day 30; outline: as §2
[12] = tested on: Mus musculus; assay: On set and incidence of arthritis in the Mouse Type II collagen model at 0.5 dose mg/kg on day 40, expressed as number of mice treated out of 12 tested; outline: as §1
[13] = tested on: Rattus norvegicus; assay: extent of paw swelling following treatment with the compound in the rat adjuvant arthritis model observed on day 12 at 0.50 mg/kg dose; conditions: dose 0.5 mg/kg
Outline: (§3)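 Rat adjuvant arthritis with iv dosing every second day, starting 2 days before the adjuvant/antigen challenge. Initial doses ranged 0.05 to 0.50 mg/kg, eight rats per dose. Each hind paw was measured by caliper. Swelling minus age-matched normal paw, expressed as % of untreated animals.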

[14] = tested on: Rattus norvegicus; assay: extent of paw swelling following treatment with the compound in the rat adjuvant arthritis model observed on day 19 at 0.50 mg/kg dose; conditions: dose 0.5 mg/kg; outline: as §3
[15] = tested on: Rattus norvegicus; assay: extent of paw swelling following treatment with the compound in the rat adjuvant arthritis model observed on day 16 at 0.50 mg/kg dose; conditions: dose 0.5 mg/kg; outline: as §3
[16] = tested on: Mus musculus; assay: On set and incidence of arthritis in the Mouse Type II collagen model at 0.5 dose mg/kg on day 40, expressed as ratio of number treated to that of control:12 animals tested; outline: as §1
[17] = tested on: Mus musculus; assay: Extent of paw swelling after treatment with thymopentin-5 (TP-5) compound in the Mouse Type II collagen arthritis at a dosage of 0.5 mg/kg on day 30; outline: as §2
[18] = tested on: Mus musculus; assay: Extent of paw swelling after treatment with thymopentin-5 (TP-5) compound in the Mouse Type II collagen arthritis at a dosage of 0.5 mg/kg on day 37; outline: as §2
[19] = tested on: Mus musculus; assay: Extent of paw swelling after treatment with thymopentin-5 (TP-5) compound in the Mouse Type II collagen arthritis at a dosage of 0.5 mg/kg on day 40; outline: as §2
[20] = tested on: Mus musculus; assay: Extent of paw swelling after treatment with thymopentin-5 (TP-5) compound in the Mouse Type II collagen arthritis at a dosage of 0.5 mg/kg on day 44; outline: as §2
[21] = tested on: Mus musculus; assay: Extent of paw swelling after treatment with thymopentin-5 (TP-5) compound in the Mouse Type II collagen arthritis at 1 mg/kg on day 30.; outline: as §2
[22] = tested on: Mus musculus; assay: On set and incidence of arthritis in the Mouse Type II collagen model at 0.5 dose mg/kg on day 37,expressed as number of mice treated out of 12 tested; outline: as §1
[23] = tested on: Rattus norvegicus; assay: extent of paw swelling following treatment with the compound in the rat adjuvant arthritis model observed on day 12 at 0.050 mg/kg dose; conditions: dose 0.05 mg/kg; outline: as §3
[24] = tested on: Rattus norvegicus; assay: extent of paw swelling following treatment with the compound in the rat adjuvant arthritis model observed on day 16 at 0.050 mg/kg dose; conditions: dose 0.05 mg/kg; outline: as §3
[25] = tested on: Rattus norvegicus; assay: extent of paw swelling following treatment with the compound in the rat adjuvant arthritis model observed on day 19 at 0.050 mg/kg dose; conditions: dose 0.05 mg/kg; outline: as §3
[26] = tested on: Mus musculus; assay: Extent of paw swelling after treatment with thymopentin-5 (TP-5) compound in the Mouse Type II collagen arthritis at a dosage of 0.01 mg/kg on day 30; outline: as §2
[27] = tested on: Mus musculus; assay: Extent of paw swelling after treatment with thymopentin-5 (TP-5) compound in the Mouse Type II collagen arthritis at a dosage of 0.01 mg/kg on day 37; outline: as §2
[28] = tested on: Mus musculus; assay: Extent of paw swelling after treatment with thymopentin-5 (TP-5) compound in the Mouse Type II collagen arthritis at a dosage of 0.01 mg/kg on day 44; outline: as §2
[29] = tested on: Mus musculus; assay: Extent of paw swelling after treatment with thymopentin-5 (TP-5) compound in the Mouse Type II collagen arthritis at a dosage of 0.501 mg/kg on day 40; conditions: dose 0.01 mg/kg; in the assay text read “0.01 mg/kg” for “0.501 mg/kg”; outline: as §2

| SMILES | No. of mice [1] | No. of mice [2] | No. of mice [4] | No. of mice [7] | No. of mice [8] | No. of mice [9] | No. of mice [12] | also measured |
| --- | --- | --- | --- | --- | --- | --- | --- | --- |
| CCCC[C@@H](C(=O)N[C@@H](CC(=O)O)C(=O)N[C@H](C(=O)C[C@H](Cc1ccccc1)C(=O)O)C(C)C)N(C)C(=O)[C@@H](N)CCCN=C(N)N | 7 | 7 | 8 |  |  |  |  | No. of mice [3]: 7; Paw swelling [5]: 90%; Paw swelling [6]: 90% and 43% |
| CCCC[C@H](NC(=O)[C@@H](N)CCCN=C(N)N)C(=O)N[C@@H](CC(=O)O)C(=O)C[C@H](C)C(=O)O | 8 |  |  | 11 | 11 | 12 |  | Paw swelling [10]: 100% |
| CC(C)C(CC(=O)[C@H](CC(=O)O)NC(=O)C(CCCCN)NC(=O)[C@@H](N)CCCN=C(N)N)C(=O)NC(Cc1ccc(O)cc1)C(=O)O (some centres not stated) | 8 |  |  | 11 | 12 | 12 |  | Paw swelling [11]: 100% |
| CC(C)C(CC(=O)[C@H](CC(=O)O)NC(=O)C(CCCCN)N(C)C(=O)[C@@H](N)CCCN=C(N)N)C(=O)N[C@@H](Cc1ccccc1)C(=O)O (some centres not stated) | 6 | 4 | 8 |  |  |  | 8 | Paw swelling ([11]; 1 mg/kg): 100% and 46% and 53%; Paw swelling [13]: 0%; Paw swelling [14]: 52%; Paw swelling [15]: 80% |
| CC(C)[C@H](NC(=O)[C@H](CC(=O)O)NC(=O)[C@H](CCCCN)NC(=O)[C@@H](N)CCCN=C(N)N)C(=O)C[C@@H](Cc1ccccc1)C(=O)O | 5 | 7 | 7 |  |  |  |  | No. of mice [16]: 8; Paw swelling [17]: 100%; Paw swelling [18]: 100%; Paw swelling [19]: 93%; Paw swelling [20]: 53% |
| CCCCC(CC(=O)[C@@H](N)CCCN=C(N)N)C(=O)N[C@@H](CC(=O)O)C(=O)NC(C(=O)N[C@@H](Cc1ccccc1)C(=O)O)C(C)C (some centres not stated) | 3 |  |  | 7 | 7 | 8 |  | Paw swelling [21]: 100% |
| CCCCC(NC(=O)[C@H](CCCN=C(N)N)NC(C)=O)C(=O)N[C@@H](CC(=O)O)C(=O)NC(C(=O)C[C@@H](Cc1ccccc1)C(=O)O)C(C)C (some centres not stated) | 8 |  | 12 |  |  |  | 11 | No. of mice [22]: 11; Paw swelling [21]: 100%; Paw swelling [23]: 0%; Paw swelling [24]: 100%; Paw swelling [25]: 100% |
| CC(C)[C@H](NC(=O)[C@H](CC(=O)O)NC(=O)[C@@H]1CCCN1C(=O)[C@@H](N)CCCN=C(N)N)C(=O)C[C@@H](Cc1ccccc1)C(=O)O (stereo in doubt; 1b-A) |  |  | 9 |  |  |  | 9 | No. of mice ([1]; 0.5 mg/kg): 8; Paw swelling [26]: 62%; Paw swelling [27]: 72%; Paw swelling [28]: 47%; Paw swelling [29]: 60% |

Source: ChEMBL document CHEMBL1130100, “Stabilized analogs of thymopentin. 3. Evaluation of ketomethylene pseudopeptides for antiarthritic properties” (1997)
